Assay results as given in ChEMBL document CHEMBL1667800, “Synthesis, DNA/RNA affinity and antitumour activity of new aromatic diamidines linked by 3,4-ethylenedioxythiophene” (Eur J Med Chem, 2011).
Activity calls are given as the source filed them. The rule behind the calls is not given here.

Test system: MCF7
Experiment: Cytotoxicity against human MCF7 cells after 72 hrs by MTT assay
Assay type: functional
Settings: MCF7, 72 h
Method in brief: (§1)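 Cells were seeded at 2 × 10^4 cells/mL and attached overnight at 37 °C, 5% CO2. They were then exposed for 72 h to compounds from aqueous stocks (working solutions 10^-3–10^-6 mol dm^-3). MTT was added for 4 h at 37 °C, formazan dissolved in DMSO, and absorbance read at 570 nm. GI50 is the mean ± SD of three independent experiments run in triplicate.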

Structure (SMILES) | GI50 [µM]
CC(C)NC(=N)c1ccc(-c2sc(-c3ccc(C(=N)NC(C)C)cc3)c3c2OCCO3)cc1 | 67.5
N=C(N)c1ccc(-c2sc(-c3ccc(C(=N)N)cc3)c3c2OCCO3)cc1 | 25
CC(C)CNC(=N)c1ccc(-c2sc(-c3ccc(C(=N)NCC(C)C)cc3)c3c2OCCO3)cc1 | 7.3
N=C(Nc1ccccc1)c1sc(C(=N)Nc2ccccc2)c2c1OCCO2 | 129

Test system: Calf thymus DNA
Experiment: Binding affinity to calf thymus DNA assessed as melting temperature at compound over DNA molar ratio of 0.2 at pH 7 by thermal denaturation assay
Assay type: nucleic-acid assay
Settings: Bos taurus
Method in brief: (§2)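 Thermal melting of ds-polynucleotide (ct-DNA or poly A-poly U) alone and with compound at the given r, Na-cacodylate pH 7.0, I = 0.05 mol dm^-3. Absorbance at 260 nm was followed versus temperature, with compound absorbance subtracted and the curve normalized. Tm was taken from the first-derivative maximum or by tangent. ΔTm = Tm(complex) − Tm(free nucleic acid).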

Structure (SMILES) | ΔTm [°C]
CC(C)NC(=N)c1ccc(-c2sc(-c3ccc(C(=N)NC(C)C)cc3)c3c2OCCO3)cc1 | 11.1
N=C(N)c1ccc(-c2sc(-c3ccc(C(=N)N)cc3)c3c2OCCO3)cc1 | > 16
CC(C)CNC(=N)c1ccc(-c2sc(-c3ccc(C(=N)NCC(C)C)cc3)c3c2OCCO3)cc1 | 9

Test system: Calf thymus DNA
Experiment: Binding affinity to calf thymus DNA assessed as hyperchromic effect at compound over DNA molar ratio of 0.4 by UV-Vis spectra
Assay type: nucleic-acid assay
Settings: Bos taurus; in the assay text read “hypochromic effect” for “hyperchromic effect”
Method in brief: (§3)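 UV-Vis titration of compound (c = 1.97 × 10^-5 mol dm^-3 in the shown example) with ct-DNA. Na-cacodylate buffer, pH 7.0, I = 0.05 mol dm^-3, 1 cm quartz cuvette. Absorbance at the maximum was tracked against c(ct-DNA). Ks and n were obtained by non-linear least-squares Scatchard fitting.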

Structure (SMILES) | Activity
CC(C)NC(=N)c1ccc(-c2sc(-c3ccc(C(=N)NC(C)C)cc3)c3c2OCCO3)cc1 | Active

Test system: Calf thymus DNA
Experiment: Binding affinity to calf thymus DNA assessed as DNA CD band at compound over DNA molar ratio of > 0.3 by circular dichroism titration
Assay type: nucleic-acid assay
Settings: Bos taurus
Method in brief: (§4)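 CD titration of polynucleotide (2.0 × 10^-5 mol dm^-3, as phosphate) with added compound over a range of r = [compound]/[polynucleotide]. Na-cacodylate buffer, pH 7.0, I = 0.05 mol dm^-3, 1 cm quartz cuvette. ct-DNA was sonicated and filtered before use. Changes in the polynucleotide CD band and induced CD bands were followed.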

Structure (SMILES) | Activity
CC(C)NC(=N)c1ccc(-c2sc(-c3ccc(C(=N)NC(C)C)cc3)c3c2OCCO3)cc1 | Active
N=C(N)c1ccc(-c2sc(-c3ccc(C(=N)N)cc3)c3c2OCCO3)cc1 | Active
CC(C)CNC(=N)c1ccc(-c2sc(-c3ccc(C(=N)NCC(C)C)cc3)c3c2OCCO3)cc1 | Active

Test system: MIA PaCa-2
Experiment: Cytotoxicity against human MIAPaCa2 cells after 72 hrs by MTT assay
Assay type: functional
Settings: MIA PaCa-2, 72 h
Method in brief: as §1

Structure (SMILES) | GI50 [µM]
CC(C)NC(=N)c1ccc(-c2sc(-c3ccc(C(=N)NC(C)C)cc3)c3c2OCCO3)cc1 | 13
N=C(N)c1ccc(-c2sc(-c3ccc(C(=N)N)cc3)c3c2OCCO3)cc1 | 9.3
CC(C)CNC(=N)c1ccc(-c2sc(-c3ccc(C(=N)NCC(C)C)cc3)c3c2OCCO3)cc1 | 4.9
N=C(Nc1ccccc1)c1sc(C(=N)Nc2ccccc2)c2c1OCCO2 | 128

Test system: Nucleic Acid
Experiment: Binding affinity to ds-RNA assessed as RNA CD band at compound over RNA molar ratio of > 0.2 by circular dichroism titration
Assay type: nucleic-acid assay
Settings: not given
Method in brief: as §4

Structure (SMILES) | Activity
CC(C)NC(=N)c1ccc(-c2sc(-c3ccc(C(=N)NC(C)C)cc3)c3c2OCCO3)cc1 | Active

Test system: Calf thymus DNA
Experiment: Binding affinity to calf thymus DNA assessed as melting temperature at compound over DNA molar ratio of 0.3 at pH 7 by thermal denaturation assay
Assay type: nucleic-acid assay
Settings: Bos taurus
Method in brief: as §2

Structure (SMILES) | ΔTm [°C]
CC(C)NC(=N)c1ccc(-c2sc(-c3ccc(C(=N)NC(C)C)cc3)c3c2OCCO3)cc1 | 12.3
N=C(N)c1ccc(-c2sc(-c3ccc(C(=N)N)cc3)c3c2OCCO3)cc1 | > 16
CC(C)CNC(=N)c1ccc(-c2sc(-c3ccc(C(=N)NCC(C)C)cc3)c3c2OCCO3)cc1 | 15
N=C(Nc1ccccc1)c1sc(C(=N)Nc2ccccc2)c2c1OCCO2 | 0

Test system: Caco-2
Experiment: Cytotoxicity against human Caco2 cells after 72 hrs by MTT assay
Assay type: functional
Settings: Caco-2, 72 h
Method in brief: as §1

Structure (SMILES) | GI50 [µM]
CC(C)NC(=N)c1ccc(-c2sc(-c3ccc(C(=N)NC(C)C)cc3)c3c2OCCO3)cc1 | 76.5
N=C(N)c1ccc(-c2sc(-c3ccc(C(=N)N)cc3)c3c2OCCO3)cc1 | 13
CC(C)CNC(=N)c1ccc(-c2sc(-c3ccc(C(=N)NCC(C)C)cc3)c3c2OCCO3)cc1 | 42.8
N=C(Nc1ccccc1)c1sc(C(=N)Nc2ccccc2)c2c1OCCO2 | 134

Test system: Calf thymus DNA
Experiment: Binding affinity to calf thymus DNA assessed as hyperchromic effect at compound over DNA molar ratio of 0.5 by UV-Vis spectra
Assay type: nucleic-acid assay
Settings: Bos taurus; in the assay text read “hypochromic effect” for “hyperchromic effect”
Method in brief: as §3

Structure (SMILES) | Activity
N=C(N)c1ccc(-c2sc(-c3ccc(C(=N)N)cc3)c3c2OCCO3)cc1 | Active

Test system: Calf thymus DNA
Experiment: Binding affinity to calf thymus DNA assessed as melting temperature at compound over DNA molar ratio of 0.1 at pH 7 by thermal denaturation assay
Assay type: nucleic-acid assay
Settings: Bos taurus
Method in brief: as §2

Structure (SMILES) | ΔTm [°C]
CC(C)NC(=N)c1ccc(-c2sc(-c3ccc(C(=N)NC(C)C)cc3)c3c2OCCO3)cc1 | 8.4
N=C(N)c1ccc(-c2sc(-c3ccc(C(=N)N)cc3)c3c2OCCO3)cc1 | 12.2
CC(C)CNC(=N)c1ccc(-c2sc(-c3ccc(C(=N)NCC(C)C)cc3)c3c2OCCO3)cc1 | 9

Test system: Nucleic Acid
Experiment: Binding affinity to ds-RNA assessed as RNA CD band at compound over RNA molar ratio of < 0.2 by circular dichroism titration
Assay type: nucleic-acid assay
Settings: not given
Method in brief: as §4

Structure (SMILES) | Activity
CC(C)NC(=N)c1ccc(-c2sc(-c3ccc(C(=N)NC(C)C)cc3)c3c2OCCO3)cc1 | inactive
N=C(N)c1ccc(-c2sc(-c3ccc(C(=N)N)cc3)c3c2OCCO3)cc1 | inactive
CC(C)CNC(=N)c1ccc(-c2sc(-c3ccc(C(=N)NCC(C)C)cc3)c3c2OCCO3)cc1 | inactive

Test system: not listed separately
Experiment: Cytotoxicity against MDCK cells after 72 hrs by MTT assay
Assay type: cell-based, Canis lupus familiaris
Settings: dog
Method in brief: as §1

Structure (SMILES) | GI50 at 72 h [µM]
CC(C)NC(=N)c1ccc(-c2sc(-c3ccc(C(=N)NC(C)C)cc3)c3c2OCCO3)cc1 | 65.3
N=C(N)c1ccc(-c2sc(-c3ccc(C(=N)N)cc3)c3c2OCCO3)cc1 | 7.1
CC(C)CNC(=N)c1ccc(-c2sc(-c3ccc(C(=N)NCC(C)C)cc3)c3c2OCCO3)cc1 | 59.7
N=C(Nc1ccccc1)c1sc(C(=N)Nc2ccccc2)c2c1OCCO2 | 79.5

Test system: Calf thymus DNA
Experiment: Binding affinity to calf thymus DNA minor groove assessed as DNA CD band at compound over DNA molar ratio of < 0.2 by circular dichroism titration
Assay type: nucleic-acid assay
Settings: Bos taurus
Method in brief: as §4

Structure (SMILES) | Activity
CC(C)NC(=N)c1ccc(-c2sc(-c3ccc(C(=N)NC(C)C)cc3)c3c2OCCO3)cc1 | Active
N=C(N)c1ccc(-c2sc(-c3ccc(C(=N)N)cc3)c3c2OCCO3)cc1 | Active
CC(C)CNC(=N)c1ccc(-c2sc(-c3ccc(C(=N)NCC(C)C)cc3)c3c2OCCO3)cc1 | Active

Test system: HeLa
Experiment: Cytotoxicity against human HeLa cells after 72 hrs by MTT assay
Assay type: functional
Settings: not given
Method in brief: as §1

Structure (SMILES) | GI50 [µM]
CC(C)NC(=N)c1ccc(-c2sc(-c3ccc(C(=N)NC(C)C)cc3)c3c2OCCO3)cc1 | 72.3
N=C(N)c1ccc(-c2sc(-c3ccc(C(=N)N)cc3)c3c2OCCO3)cc1 | 32.3
CC(C)CNC(=N)c1ccc(-c2sc(-c3ccc(C(=N)NCC(C)C)cc3)c3c2OCCO3)cc1 | 18.8
N=C(Nc1ccccc1)c1sc(C(=N)Nc2ccccc2)c2c1OCCO2 | 138

Test system: HEp-2
Experiment: Cytotoxicity against human Hep2 cells after 72 hrs by MTT assay
Assay type: functional
Settings: HEp-2, 72 h
Method in brief: as §1

Structure (SMILES) | GI50 [µM]
CC(C)NC(=N)c1ccc(-c2sc(-c3ccc(C(=N)NC(C)C)cc3)c3c2OCCO3)cc1 | 9
N=C(N)c1ccc(-c2sc(-c3ccc(C(=N)N)cc3)c3c2OCCO3)cc1 | 9.3
CC(C)CNC(=N)c1ccc(-c2sc(-c3ccc(C(=N)NCC(C)C)cc3)c3c2OCCO3)cc1 | 9.9
N=C(Nc1ccccc1)c1sc(C(=N)Nc2ccccc2)c2c1OCCO2 | 100

Test system: AGS
Experiment: Cytotoxicity against human AGS cells after 72 hrs by MTT assay
Assay type: functional
Settings: not given
Method in brief: as §1

Structure (SMILES) | GI50 [µM]
CC(C)NC(=N)c1ccc(-c2sc(-c3ccc(C(=N)NC(C)C)cc3)c3c2OCCO3)cc1 | 72.3
N=C(N)c1ccc(-c2sc(-c3ccc(C(=N)N)cc3)c3c2OCCO3)cc1 | 116
CC(C)CNC(=N)c1ccc(-c2sc(-c3ccc(C(=N)NCC(C)C)cc3)c3c2OCCO3)cc1 | 59.3
N=C(Nc1ccccc1)c1sc(C(=N)Nc2ccccc2)c2c1OCCO2 | 114

Test system: Calf thymus DNA
Experiment: Binding affinity to calf thymus DNA assessed as batochromic effect at compound over DNA molar ratio of 0.2 by fluorimetric titration
Assay type: nucleic-acid assay
Settings: Bos taurus
Method in brief: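 Fluorimetric titration of compound (about 1.0 × 10^-6 mol dm^-3) with ct-DNA. Excitation above 360 nm to avoid inner-filter effects. Na-cacodylate buffer, pH 7.0, I = 0.05 mol dm^-3. Emission at the maximum was plotted against c(ct-DNA). Ks and n were obtained by non-linear Scatchard fitting.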

Structure (SMILES) | Activity
CC(C)NC(=N)c1ccc(-c2sc(-c3ccc(C(=N)NC(C)C)cc3)c3c2OCCO3)cc1 | Active
N=C(N)c1ccc(-c2sc(-c3ccc(C(=N)N)cc3)c3c2OCCO3)cc1 | Active
CC(C)CNC(=N)c1ccc(-c2sc(-c3ccc(C(=N)NCC(C)C)cc3)c3c2OCCO3)cc1 | Active

Test system: Nucleic Acid
Experiment: Binding affinity to polu A-poly U assessed as melting temperature at compound over DNA molar ratio of 0.3 at pH 7 by thermal denaturation assay
Assay type: nucleic-acid assay
Settings: not given
Method in brief: as §2

Structure (SMILES) | ΔTm [°C]
CC(C)NC(=N)c1ccc(-c2sc(-c3ccc(C(=N)NC(C)C)cc3)c3c2OCCO3)cc1 | 5.8
N=C(N)c1ccc(-c2sc(-c3ccc(C(=N)N)cc3)c3c2OCCO3)cc1 | 12.6
CC(C)CNC(=N)c1ccc(-c2sc(-c3ccc(C(=N)NCC(C)C)cc3)c3c2OCCO3)cc1 | 5.2
N=C(Nc1ccccc1)c1sc(C(=N)Nc2ccccc2)c2c1OCCO2 | 0

Test system: Calf thymus DNA
Experiment: Binding affinity to calf thymus DNA assessed as hyperchromic effect at compound over DNA molar ratio of 0.2 by UV-Vis spectra
Assay type: nucleic-acid assay
Settings: Bos taurus; in the assay text read “hypochromic effect” for “hyperchromic effect”
Method in brief: as §3

Structure (SMILES) | Activity
CC(C)CNC(=N)c1ccc(-c2sc(-c3ccc(C(=N)NCC(C)C)cc3)c3c2OCCO3)cc1 | Active

Test system: Calf thymus DNA
Experiment: Binding affinity to calf thymus DNA assessed as batochromic effect at compound over DNA molar ratio of 0.2 by UV-Vis spectra
Assay type: nucleic-acid assay
Settings: Bos taurus
Method in brief: as §3

Structure (SMILES) | Activity
CC(C)NC(=N)c1ccc(-c2sc(-c3ccc(C(=N)NC(C)C)cc3)c3c2OCCO3)cc1 | Active
N=C(N)c1ccc(-c2sc(-c3ccc(C(=N)N)cc3)c3c2OCCO3)cc1 | Active
CC(C)CNC(=N)c1ccc(-c2sc(-c3ccc(C(=N)NCC(C)C)cc3)c3c2OCCO3)cc1 | Active

Test system: NCI-H358
Experiment: Cytotoxicity against human NCI-H358 cells after 72 hrs by MTT assay
Assay type: functional
Settings: NCI-H358, 72 h
Method in brief: as §1

Structure (SMILES) | GI50 [µM]
CC(C)NC(=N)c1ccc(-c2sc(-c3ccc(C(=N)NC(C)C)cc3)c3c2OCCO3)cc1 | 113
N=C(N)c1ccc(-c2sc(-c3ccc(C(=N)N)cc3)c3c2OCCO3)cc1 | 33
CC(C)CNC(=N)c1ccc(-c2sc(-c3ccc(C(=N)NCC(C)C)cc3)c3c2OCCO3)cc1 | 73.3
N=C(Nc1ccccc1)c1sc(C(=N)Nc2ccccc2)c2c1OCCO2 | 112
